We go through seven molecules from ChEMBL document CHEMBL1126319, “Synthesis, antiproliferative, and antiviral activity of certain 4-aminopyrrolo[2,3-d]pyridazine nucleosides: an entry into a novel series of adenosine analogues” (J Med Chem, 1992).

One assay has as its system Human alphaherpesvirus 1. The experiment in a line: Concentration required to decrease the growth rate to 50% of control was evaluated against HSV-1 by using enzyme immunoassay.
A short description of assay [1]: Cytotoxicity of compound was determined visually in human diploid fibroblasts (HFF). The essentials: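 HFF cells are grown in MEM(E) with 10% FBS. Drug-induced cytopathology in uninfected cells of the HCMV plaque assay is scored 0 to 4+ at 35- and 60-fold magnification on the day of plaque staining. IC50 comes from regression against log concentration.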
The species entered for assay [2] is Homo sapiens. Kind of assay: In vitro antiproliferative effect against growth rate of H. Ep.2 cells at 100 uM concentration. In kind it is functional. The essentials:
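H.Ep.2 cells receive compound at 100 μM. Growth is read by crystal violet A560-570 at days 0, 2 and 5 and expressed as growth rate, the slope of semilog cell number versus time as a percent of control.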

Assay [3] deals with L1210. The experiment in a line: In vitro antiproliferative effect against growth rate of L1210 cells at 100 uM concentration. The class given is functional, Mus musculus. The essentials:
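L1210 cells are held in static suspension in Fischer's medium with compound at 100 μM. Cell counts are taken at 0, 48 and 96 h. Growth rate is the semilog slope versus time as a percent of control.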

The test system of assay [4] is Human betaherpesvirus 5. The experiment in a line: Concentration required to decrease the growth rate to 50% of control was evaluated against HCMV by using plaque reduction assay. In kind it is functional, organism-based. The method, boiled down: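 HFF monolayers infected with about 50 PFU of HCMV Towne strain (plaque-purified P0 isolate) in a 0.2 mL inoculum. Compounds are dissolved in the overlay medium and plaques are counted. Percent inhibition is regressed linearly against log concentration to give the IC50. Acyclovir or ganciclovir serves as positive control. Values are averages of two to seven experiments.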
(In a plaque reduction assay, fewer plaques than in the control indicate reduced infectivity or spread.)

The test system of assay [5] is L1210. The experiment in a line: Concentration required to decrease the growth rate to 50% of control was evaluated by determining their ability to inhibit growth of L1210 cells in vitro. In kind it is functional, cell-based. The conditions noted are these: Mus musculus. The method, boiled down: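 L1210 cells are grown in static suspension in Fischer's medium. Cell number is counted at 0, 48 and 96 h across a range of compound concentrations. Growth rate is the semilog slope as a percent of control; the 48–96 h rate is used if growth slowed. IC50 is the concentration giving 50% of control growth rate.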

The subject of another assay is KB. Kind of assay: Cytotoxicity of compound was determined by assaying cell growth in human neoplastic cell line(KB). The class given is functional, cell-based. The method, boiled down: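 KB cells (human epidermoid oral carcinoma) are grown in MEM(H) with 5% FBS. Growth is measured spectrophotometrically by crystal violet staining two days after drug treatment. IC50 comes from linear regression of percent inhibition against log concentration.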

Assay [6] deals with Human betaherpesvirus 5. The experiment in a line: Concentration required to decrease the growth rate to 50% of control was evaluated against HCMV by using yield reduction assay. In kind it is functional.
The species named for assay [7] is Homo sapiens. The experiment in a line: Concentration required to decrease the growth rate to 50% of control was evaluated by determining their ability to inhibit growth of H.Ep.2 cells in vitro. In kind it is functional, cell-based. The settings on record: HEp-2. The essentials: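 H.Ep.2 cells are grown in MEM (Earle's salts) with 15% bovine calf serum under 5% CO2, and 2000 cells/well are plated in MEM with 5% serum. Compounds are added 1 day later. Growth is read by crystal violet staining (A560-570) at days 0, 2 and 5 after addition. Growth rate is Td(control)/Td(treated), and IC50 is the concentration halving growth rate.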

SMILES strings stand for the structures.

As for `Nc1nncc2c1ccn2C1O[C@H](CO)[C@@H](O)[C@H]1O` (stereo partly drawn), the IC50 (in the assay with Human alphaherpesvirus 1; in assay [1]; with Human betaherpesvirus 5 [4]) was over 100 µM throughout. In addition, the Control in the assay listed under Homo sapiens [2] is 93%; in the assay with L1210 [3], 100%.

For `Nc1nncc2c1ccn2C1O[C@H](CO)[C@@H](O)[C@@H]1O` (stereo partly drawn), the IC50 (with Human alphaherpesvirus 1; with L1210 [5]; in [1]; in the assay on Human betaherpesvirus 5 [4]) was over 100 µM each time. In the assay on L1210 [3], this molecule had a Control of 88%.

As to `Nc1nncc2c1c(Br)cn2C1O[C@H](CO)[C@@H](O)[C@H]1O` (stereo partly drawn), the IC50 (commonly the concentration that inhibits the measured activity by half) with Human alphaherpesvirus 1 came to 30 µM; in the assay on KB it was 12 µM; in the assay on L1210 [5], 24 µM; in assay [1], 100 µM; with Human betaherpesvirus 5 [4], 90 µM; in the assay listed under Homo sapiens [7] it was 5.2 µM. Besides, the IC90 (commonly the concentration at which the effect reaches the 90% level) in the assay on Human betaherpesvirus 5 [6] was determined as 2.2 µM. Besides, the Of control in the assay listed under Homo sapiens [2] is reported as 6%. The Control in the assay on L1210 [3] came to 9%.

In the case of `Nc1ncnc2c1c(Br)cn2[C@@H]1O[C@H](CO)[C@@H](O)[C@H]1O`, the IC50 was 4 µM with Human alphaherpesvirus 1, 3 µM in the assay on KB, 1.2 µM in assay [1] and 0.6 µM in the assay with Human betaherpesvirus 5 [4]. Besides, the 90% effect level in the assay on Human betaherpesvirus 5 [6] (IC90) was put at 3.5 µM. In the assay with L1210 [3], this molecule had a Control of 9%.

Consider `Nc1nc2c(ncn2COCCO)c(=O)[nH]1` [ACYCLOVIR], for which the values for the IC50 (in the assay on Human alphaherpesvirus 1; with KB; in [1]) were 3.4 µM, over 100 µM and over 100 µM, respectively. The IC90 in the assay with Human betaherpesvirus 5 [6] amounted to 90 µM.

Take `Nc1nc2c(ncn2COC(CO)CO)c(=O)[nH]1` [GANCICLOVIR]: the IC50 with KB is over 100 µM; in assay [1] it was over 100 µM; in the assay with Human betaherpesvirus 5 [4], 8.4 µM. Moreover, the IC90 in the assay on Human betaherpesvirus 5 [6] is 1.8 µM.

`Nc1ncnc2c1ccn2[C@@H]1O[C@H](CO)[C@@H](O)[C@H]1O` [TUBERCIDIN]: the IC50 turned out to be 1 µM in the assay on KB, 0.4 µM in [1] and 0.06 µM in the assay listed under Homo sapiens [7]. The molecule further returned an Of control in the assay listed under Homo sapiens [2] of 0%. The molecule further showed a Control in the assay on L1210 [3] of 0%.
